The values that follow come from ChEMBL document CHEMBL3608263, “Identification and optimisation of 4,5-dihydrobenzo[1,2-d:3,4-d]bisthiazole and 4,5-dihydrothiazolo[4,5-h]quinazoline series of selective phosphatidylinositol-3 kinase alpha inhibitors” (Bioorg Med Chem Lett, 2015).

Data set [1] concerns Rattus norvegicus. Description: Dose normalized AUC in Sprague-Dawley rat at 1 mg/kg, iv. The class given is ADME, organism-based. The conditions noted are these: in vivo. In a few lines: (§1)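 Female Sprague-Dawley rats, conscious, permanently cannulated, with free access to food. Dosed 1.0 mg kg-1 intravenously and 3.0 mg kg-1 orally. Blood levels sampled from 5 minutes to 48 h post dose.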

A short description of data set [2]: Permeability across apical to basolateral side in human Caco2 cells. Type of data set: ADME, cell-based. The conditions noted are these: Caco-2, read-out: permeability.
Data set [3] is described as follows: Volume of distribution at steady state in Sprague-Dawley rat at 1 mg/kg, iv and 3 mg/kg, po. The class given is ADME, organism-based. Particulars: in vivo, read-out: Vdss; call rule not given here. In a few lines: as §1
Data set [4] is described as follows: Permeability across basolateral to apical side in human Caco2 cells. The class given is ADME, cell-based. The conditions noted are these: Caco-2, read-out: permeability.
The nature of data set [5]: Oral bioavailability in Sprague-Dawley rat at 3 mg/kg. Type of data set: ADME, organism-based. Particulars: in vivo. In a few lines:
as §1

A short description of data set [6]: Solubility of the compound at pH 6.8 by high throughput equilibrium method. The class given is physicochemical. Particulars: buffer.
In data set [7] the test system is Rattus norvegicus. Description: Dose normalized AUC in Sprague-Dawley rat at 3 mg/kg, po. Type of data set: ADME, organism-based. The conditions noted are these: in vivo. In a few lines: as §1
In another data set the test system is Plasma. Description: Drug uptake in plasma of athymic nude mouse xenografted with Rat1-myr-p110alpha tumor at 50 mg/kg, po measured at 8 hrs. The class given is ADME, organism-based. The conditions noted are these: in vivo. Put shortly:
(§2)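 Female athymic mice bearing subcutaneous Rat1-myr-p110α xenografts were given one oral dose of 50 mg kg-1, as suspension or solution. At set time points, groups of n = 4 were sacrificed. Tumors were flash-frozen, pulverized and analysed by Western blot for Ser473 p-Akt. Compound was quantified in plasma in parallel.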

The nature of data set [8]: Plasma concentration in athymic nude mouse xenografted with Rat1-myr-p110alpha tumor at 50 mg/kg, po measured after 16 hrs. The class given is ADME, organism-based. Put shortly:
as §2

The nature of data set [9]: Plasma concentration in athymic nude mouse xenografted with Rat1-myr-p110alpha tumor at 50 mg/kg, po measured up to 8 hrs. The class given is ADME, organism-based. In a few lines:
as §2

≈ marks a conversion by molar mass, not a printed value.

For the compound `C[C@@H]1CCN(C(=O)Nc2nc3c(s2)-c2nc(C(C)(C)C)ncc2CC3)[C@@H]1C(N)=O`, the results for the AUC/dose in the data set on Rattus norvegicus [1] and in the data set on Rattus norvegicus [7] were 5241 nmol·h/L and 1874 nmol·h/L, respectively. Moreover, in [2], the Papp A→B worked out at 3.4 ×10⁻⁶ cm/s. Further, the Vd in [3] was determined as 0.5 L/kg. Further, the Papp B→A in data set [4] turned out to be 21.7 ×10⁻⁶ cm/s. The same compound returned a bioavailability in [5] of 36%. In addition, the solubility (thermodynamic) in data set [6] stood at 71 µM (≈ 29.4 µg/mL).

In data set [6], `C[C@@H]1CCN(C(=O)Nc2nc3c(s2)-c2nc(C(C)(C)C)sc2CC3)[C@@H]1C(N)=O` displayed a solubility (thermodynamic) of 9 µM (≈ 3.78 µg/mL).

As to `CN(C)C[C@@H]1CCN(C(=O)Nc2nc3c(s2)-c2nc(C(C)(C)C)sc2CC3)[C@@H]1C(N)=O`, the AUC/dose in the data set on Rattus norvegicus [1] was found to be 956 nmol·h/L; in the data set on Rattus norvegicus [7] it was 531 nmol·h/L. For the same compound, in data set [2], the Papp A→B was determined as 0.76 ×10⁻⁶ cm/s. Moreover, in [3], the Vd is 24 L/kg. Besides, the Papp B→A in data set [4] was determined as 6.87 ×10⁻⁶ cm/s. The compound further showed a bioavailability in data set [5] of 56%.

For `CN(C)C[C@@]1(C(N)=O)CCCN1C(=O)Nc1nc2c(s1)-c1nc(C(C)(C)C)ncc1CC2`, the figures for the AUC/dose in the data set on Rattus norvegicus [1] and in the data set on Rattus norvegicus [7] were 1444 nmol·h/L and 1116 nmol·h/L, respectively. In addition, in data set [2], the Papp A→B was 5.2 ×10⁻⁶ cm/s. The Vd in data set [3] stood at 3.2 L/kg. For the same compound, the Papp B→A in data set [4] stood at 15.8 ×10⁻⁶ cm/s. This compound showed a bioavailability in data set [5] of 77%. Besides, in data set [6], the thermodynamic solubility was greater than 1000 µM.

On to `CC(C)(C)c1nc2c(s1)CCc1nc(NC(=O)N3CCC[C@@]3(C)C(N)=O)sc1-2`, for which the Papp A→B in data set [2] was determined as 12.1 ×10⁻⁶ cm/s. Further, in [4], the Papp B→A came out at 15.6 ×10⁻⁶ cm/s. This compound returned a solubility (thermodynamic) in data set [6] of 310 µM (≈ 130 µg/mL).

On to `Cc1nc(NC(=O)N2CCC[C@H]2C(N)=O)sc1-c1ccnc(C(C)(C)C)n1`, for which the AUC/dose amounted to 1128 nmol·h/L in the data set with Rattus norvegicus [1] and 199 nmol·h/L in the data set on Rattus norvegicus [7]. Besides, in data set [3], the Vd came out at 1.3 L/kg. The compound further yielded a bioavailability in data set [5] of 18%.

Turning to `CC(C)(C)c1ncc2c(n1)-c1sc(NC(=O)N3CC[C@@H]4C[C@@]43C(N)=O)nc1CC2`, the AUC/dose is 16472 nmol·h/L with Rattus norvegicus [1] and 13599 nmol·h/L in the data set on Rattus norvegicus [7]. For the same compound, in the data set with Plasma, the Drug uptake entry is “Active”. The Vd in data set [3] came to 0.6 L/kg. Also, the concentration at 16 h in [8] is 1000 nM. The bioavailability in data set [5] is 83%. Also, in data set [6], the thermodynamic solubility came to 51 µM (≈ 21 µg/mL).

With `Cc1nc(NC(=O)N2CCC[C@H]2C(N)=O)sc1-c1csc(C(C)(C)C)n1`, the AUC/dose in the data set with Rattus norvegicus [1] turned out to be 561 nmol·h/L; with Rattus norvegicus [7], 70 nmol·h/L. Besides, the Papp A→B in data set [2] came to 12.3 ×10⁻⁶ cm/s. Moreover, in data set [3], the Vd was determined as 2 L/kg. For the same compound, the Papp B→A in data set [4] came out at 15.6 ×10⁻⁶ cm/s. The compound also displayed a bioavailability in data set [5] of 2%.

Consider `CC(C)(C)c1nc2c(s1)CCc1nc(NC(=O)N3CC[C@@H]4C[C@@]43C(N)=O)sc1-2`, for which the solubility (thermodynamic) in data set [6] was 351 µM (≈ 147 µg/mL).

As for `CN(C)[C@@H]1C[C@@H](C(N)=O)N(C(=O)Nc2nc3c(s2)-c2nc(C(C)(C)C)ncc2CC3)C1`, in [6], the solubility (thermodynamic) turned out to be 500 µM (≈ 222 µg/mL).

The compound `C[C@@H]1CCN(C(=O)Nc2nc3c(s2)-c2nc(C(C)(C)C(F)(F)F)ncc2CC3)[C@@H]1C(N)=O` gave a solubility (thermodynamic) in data set [6] of 9 µM (≈ 4.22 µg/mL).

In data set [6], `NC(=O)[C@@H]1CCCN1C(=O)Nc1nc2c(s1)-c1nc(CC3CC3)sc1CC2` had a solubility (thermodynamic) of 55 µM (≈ 22.2 µg/mL).

In turn, `CC(C)(C)c1ncc2c(n1)-c1sc(NC(=O)N3CCC[C@H]3C(N)=O)nc1CC2` came in with a solubility (thermodynamic) in [6] of 125 µM (≈ 50.1 µg/mL).

In [6], `C[C@H]1CCN(C(=O)Nc2nc3c(s2)-c2nc(C(C)(C)C)sc2CC3)[C@@H]1C(N)=O` yielded a solubility (thermodynamic) of less than 4 µM.

With `Cc1nc(NC(=O)N2CCC[C@H]2C(N)=O)sc1-c1ccnc(C(C)(C)C(F)(F)F)c1` [ALPELISIB], in data set [2], the Papp A→B came out at 3.8 ×10⁻⁶ cm/s. For the same compound, the Papp B→A in [4] came to 18.3 ×10⁻⁶ cm/s.

On to `CN(C)C[C@@H]1CCN(C(=O)Nc2nc3c(s2)-c2nc(C(C)(C)C)ncc2CC3)[C@@H]1C(N)=O`, for which the thermodynamic solubility in data set [6] was found to be 276 µM (≈ 126 µg/mL).

In data set [9], `C[C@@H]1CCN(C(=O)Nc2nc3c(s2)-c2nc(C(C)(C)C(F)(F)F)sc2CC3)[C@@H]1C(N)=O` registered a concentration at 8 h greater than 1000 nM. Also, in [6], the thermodynamic solubility turned out to be 14 µM (≈ 6.63 µg/mL).

Regarding `CC(C)(C)c1ncc2c(n1)-c1sc(NC(=O)N3CCC[C@@]3(C)C(N)=O)nc1CC2`, the Papp A→B in data set [2] is 3.4 ×10⁻⁶ cm/s. Also, the Papp B→A in data set [4] came to 25.5 ×10⁻⁶ cm/s. The thermodynamic solubility in [6] came to 60 µM (≈ 24.9 µg/mL).

With `CC(C)(C)c1nc2c(s1)CCc1nc(NC(=O)N3CCC[C@H]3C(N)=O)sc1-2`, the AUC/dose in the data set on Rattus norvegicus [1] was found to be 4132 nmol·h/L; in the data set on Rattus norvegicus [7], 1585 nmol·h/L. In addition, the Vd in data set [3] amounted to 0.4 L/kg. Moreover, the bioavailability in [5] stood at 39%. The compound also showed a solubility (thermodynamic) in data set [6] of 65 µM (≈ 26.4 µg/mL).
